Assay [1] has as its target Tiam1 PDZ domain (wild-type) (Homo sapiens, UniProt Q13009). The experiment in a line: Equilibrium fluorescence anisotropy binding of dansylated peptides. As to conditions: wild-type Tiam1 PDZ; ΔG = RT ln(Kd), T 298.15 K. In outline: (§1)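 Purified PDZ domains were titrated from a 1.5 mM stock into 1 μM N-terminally dansylated peptide at 25 °C in a stirred cuvette. Proteins were expressed in E. coli BL21(DE3), purified by Ni-chelate and size-exclusion chromatography, and His6-tag cleaved by TEV; Tiam2 is mouse residues 809–994; mutants made by site-directed mutagenesis. Anisotropy ex 340/em 550 nm, buffer-blank corrected. Kd from hyperbolic fit, mean of ≥3 independent runs; ΔG = RT ln Kd (298.15 K).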

Another assay has as its target T1, Tiam2 PDZ domain (Mus musculus, UniProt Q6ZPF3).
T1 sequence (Q6ZPF3 908-997 limits assumed): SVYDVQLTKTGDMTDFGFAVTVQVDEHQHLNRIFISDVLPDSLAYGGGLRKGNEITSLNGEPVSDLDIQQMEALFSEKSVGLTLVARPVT
The description is as above. Put shortly:
as §1

The target in the next assay is Tiam1 PDZ L911M (Homo sapiens, UniProt Q13009, L911M). The assay is described as follows: Fluorescence anisotropy binding, Tiam1 PDZ mutant. Put shortly: as §1
Sequence of Tiam1 PDZ L911M (Q13009 841-930 L911M limits assumed): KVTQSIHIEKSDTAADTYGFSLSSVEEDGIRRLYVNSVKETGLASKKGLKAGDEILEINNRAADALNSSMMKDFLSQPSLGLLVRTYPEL
In a further assay the target is Tiam1 PDZ K912E (Homo sapiens, UniProt Q13009, K912E). The experiment in a line: Fluorescence anisotropy binding, Tiam1 PDZ mutant. Put shortly:
as §1
For orientation: Fluorescence polarisation rises when a labelled molecule tumbles more slowly, as on binding a larger partner.

Assay [2] concerns the target Tiam1 PDZ L911M/K912E (Mus musculus, UniProt Q60610, L911M/K912E, species not given). The assay is described as follows: Fluorescence anisotropy binding and double-mutant cycle, Tiam1 PDZ mutant. As to conditions: Tiam1 PDZ L911M/K912E. In outline: (§2)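 Wild-type, single- and double-mutant Tiam1 PDZ (E. coli-expressed, tag-cleaved) were each titrated into 1 μM dansylated peptide at 25 °C. Anisotropy read at ex 340/em 550 nm; Kd from hyperbolic fit, ≥3 independent runs. ΔG = RT ln Kd at 298.15 K. Coupling energy ΔΔΔGint = (ΔGWT − ΔGM1) − (ΔGM2 − ΔGDM), with errors propagated by standard methods.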

Assay [3] relates to Tiam1 PDZ L911M/K912E. Described as above. In outline:
as §2

Another assay deals with Tiam1 PDZ L915F (Homo sapiens, UniProt Q13009, L915F). The assay is described as follows: Fluorescence anisotropy binding, Tiam1 PDZ mutant. In outline: as §1
Sequence of Tiam1 PDZ L915F (Q13009 841-930 L915F limits assumed): as the sequence (Q13009 841-930 L911M limits assumed) above, with M71L, L75F counted along it
The next assay addresses Tiam1 PDZ L920V (Homo sapiens, UniProt Q13009, L920V). The assay is described as follows: Fluorescence anisotropy binding, Tiam1 PDZ mutant. Put shortly:
as §1

For assay [4], the target named is Tiam1 PDZ L915F/L920V (Mus musculus, UniProt Q60610, L915F/L920V, species not given). The experiment in a line: Fluorescence anisotropy binding and double-mutant cycle, Tiam1 PDZ mutant. To be noted: Tiam1 PDZ L915F/L920V. Put shortly: as §2
Sequence of Tiam1 PDZ L915F/L920V (Mus musculus, UniProt Q60610, L915F/L920V, species not given) (Q60610 2-1591 L915F/L920V): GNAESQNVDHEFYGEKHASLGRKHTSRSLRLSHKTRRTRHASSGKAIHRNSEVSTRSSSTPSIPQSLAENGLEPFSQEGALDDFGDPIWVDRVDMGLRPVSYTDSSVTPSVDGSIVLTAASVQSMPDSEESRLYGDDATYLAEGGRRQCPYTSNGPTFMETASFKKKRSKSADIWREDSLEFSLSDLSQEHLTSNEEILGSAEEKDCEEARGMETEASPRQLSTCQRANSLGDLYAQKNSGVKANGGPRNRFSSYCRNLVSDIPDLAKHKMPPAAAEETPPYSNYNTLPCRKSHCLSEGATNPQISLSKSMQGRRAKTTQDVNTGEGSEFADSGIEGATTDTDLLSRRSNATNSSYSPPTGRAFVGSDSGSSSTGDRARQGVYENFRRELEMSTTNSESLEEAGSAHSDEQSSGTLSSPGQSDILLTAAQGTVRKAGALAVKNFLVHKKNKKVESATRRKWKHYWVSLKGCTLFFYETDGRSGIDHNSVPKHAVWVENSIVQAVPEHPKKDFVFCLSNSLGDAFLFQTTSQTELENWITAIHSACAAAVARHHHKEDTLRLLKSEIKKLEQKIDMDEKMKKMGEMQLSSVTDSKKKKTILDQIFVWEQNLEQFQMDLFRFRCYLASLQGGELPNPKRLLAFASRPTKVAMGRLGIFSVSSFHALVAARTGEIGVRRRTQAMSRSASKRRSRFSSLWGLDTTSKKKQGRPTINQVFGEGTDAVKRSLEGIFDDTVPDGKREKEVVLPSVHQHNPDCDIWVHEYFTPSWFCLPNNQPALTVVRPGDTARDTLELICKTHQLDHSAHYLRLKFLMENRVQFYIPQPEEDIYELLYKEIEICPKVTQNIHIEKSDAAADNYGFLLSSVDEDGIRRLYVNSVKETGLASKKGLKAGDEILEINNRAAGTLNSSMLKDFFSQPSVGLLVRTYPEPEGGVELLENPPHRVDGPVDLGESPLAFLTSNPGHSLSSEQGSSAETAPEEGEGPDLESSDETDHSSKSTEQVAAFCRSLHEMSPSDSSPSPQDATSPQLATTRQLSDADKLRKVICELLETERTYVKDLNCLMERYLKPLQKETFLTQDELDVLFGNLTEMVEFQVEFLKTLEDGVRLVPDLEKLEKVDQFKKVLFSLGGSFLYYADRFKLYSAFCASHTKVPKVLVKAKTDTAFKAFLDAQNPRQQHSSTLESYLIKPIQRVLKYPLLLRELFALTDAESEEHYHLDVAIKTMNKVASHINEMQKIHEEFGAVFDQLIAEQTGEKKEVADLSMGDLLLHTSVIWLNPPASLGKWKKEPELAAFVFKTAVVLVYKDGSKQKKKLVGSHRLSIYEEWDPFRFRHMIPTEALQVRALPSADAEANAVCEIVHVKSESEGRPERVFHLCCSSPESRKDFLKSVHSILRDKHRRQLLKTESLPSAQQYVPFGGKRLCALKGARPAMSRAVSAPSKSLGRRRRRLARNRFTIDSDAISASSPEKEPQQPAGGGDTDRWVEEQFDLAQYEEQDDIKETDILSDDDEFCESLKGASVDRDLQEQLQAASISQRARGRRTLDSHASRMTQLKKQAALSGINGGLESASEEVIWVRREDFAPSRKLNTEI
In assay [5] the test system is Tiam1 PDZ L915F/L920V. Described as above. Put shortly:
as §2

Assay [6] deals with Tiam1 PDZ QM (L911M/K912E/L915F/L920V) (Homo sapiens, UniProt Q13009, K912E/L911M/L915F/L920V). The assay is described as follows: Fluorescence anisotropy binding, Tiam1 PDZ quadruple mutant. In outline:
as §1

For assay [7], the system named is Tiam1 PDZ QM (L911M/K912E/L915F/L920V). The description is as above. Put shortly: as §1
Another assay concerns the target Neurexin1 (Homo sapiens). To be noted: cited from earlier work.
Assay [8] has as its target Model peptide. The experiment in a line: NMR titration. To be noted: cited from earlier work.
In another assay the target is Syndecan1 (Homo sapiens). The assay is described as follows: fluorescence anisotropy. As to conditions: cited from earlier work.
Another assay addresses T2, Tiam1 peptide 3.
T2 chain: YAAKAFRF
The experiment in a line: fluorescence anisotropy.

The next assay addresses T3, Tiam1 peptide 2.
T3 chain: YAAEKYWA
The experiment in a line: fluorescence anisotropy.

The target in the next assay is T4, Caspr4 (Homo sapiens).
T4 chain: ENQKEYFF
The experiment in a line: fluorescence anisotropy.

The next assay has as its target T5, Syndecan1 (Homo sapiens).
T5 chain: TKQEEFYA
The assay is described as follows: fluorescence anisotropy.

The next assay concerns the target T6, Tiam2 peptide 3.
T6 chain: YAALIHKF
The assay is described as follows: fluorescence anisotropy.

The target in another assay is T7, Tiam1 peptide 1.
T7 chain: YAAYRYRA
The experiment in a line: fluorescence anisotropy.

The next assay addresses T8, Tiam2 peptide 2.
T8 chain: YAAGRKHF
The assay is described as follows: fluorescence anisotropy.

In a further assay the target is T9, Neurexin1 (Homo sapiens).
T9 chain: NKDKEYYV
The experiment in a line: fluorescence anisotropy.

Assay [9] has as its target T10, Model peptide.
T10 chain: SSRKEYYA
The experiment in a line: fluorescence anisotropy.

Numbering of substitutions follows the chain as printed. Where two headings read alike, the source gives them in different places. Peptide text beside a SMILES is read from it. * marks the point of attachment. Dansyl = CN(C)c1cccc2c(S(=O)(=O)*)cccc12

Sequence of Tiam1 PDZ K912E (Q13009 841-930 K912E limits assumed): as the sequence (Q13009 841-930 L911M limits assumed) above, with M71L, K72E counted along it
Sequence of Tiam1 PDZ L920V (Q13009 841-930 L920V limits assumed): as the sequence (Q13009 841-930 L911M limits assumed) above, with M71L, L80V counted along it
Sequence of Tiam1 PDZ L911M/K912E (Mus musculus, UniProt Q60610, L911M/K912E, species not given) (Q60610 2-1591 L911M/K912E): as the sequence (Q60610 2-1591 L915F/L920V) above, with L910M, K911E, F914L, V919L counted along it
Sequence of Tiam1 PDZ QM (L911M/K912E/L915F/L920V) (Homo sapiens, UniProt Q13009, K912E/L911M/L915F/L920V) (Q13009 841-930 L911M/K912E/L915F/L920V limits assumed): as the sequence (Q13009 841-930 L911M limits assumed) above, with K72E, L75F, L80V counted along it
Sequence of Tiam1 PDZ domain (wild-type) (Q13009 841-930 limits assumed): as the sequence (Q13009 841-930 L911M limits assumed) above, with M71L counted along it

The term Kd denotes the equilibrium constant for the complex coming apart. `CN(C)c1cccc2c(S(=O)(=O)N[C@@H](CCC(=O)O)C(=O)N[C@@H](CC(N)=O)C(=O)N[C@@H](CCC(N)=O)C(=O)N[C@@H](CCCCN)C(=O)N[C@@H](CCC(=O)O)C(=O)N[C@@H](Cc3ccc(O)cc3)C(=O)N[C@@H](Cc3ccccc3)C(=O)N[C@@H](Cc3ccccc3)C(=O)O)cccc12` [Caspr4] (Dansyl-ENQKEYFF-OH): the ΔGb in assay [1] was -6.43 ± 0.01 kcal/mol; on Tiam1 PDZ L911M (Tiam1 PDZ L911M) it was -6.61 ± 0.01 kcal/mol; at Tiam1 PDZ K912E (Tiam1 PDZ K912E), -5.77 ± 0.04 kcal/mol; on Tiam1 PDZ L911M/K912E [2] it was -6.19 ± 0.02 kcal/mol; at Tiam1 PDZ L915F (Tiam1 PDZ L915F) it was -5.74 ± 0.04 kcal/mol; on Tiam1 PDZ L920V (Tiam1 PDZ L920V), -6.77 ± 0.03 kcal/mol. For the same molecule, the ΔGb at Tiam1 PDZ L915F/L920V [4] was -5.61 ± 0.04 kcal/mol; in assay [6] (Tiam1 PDZ QM), -6.46 ± 0.01 kcal/mol. For the same molecule, the Kd on Tiam2 PDZ domain came out at 3.4 ± 0.3 µM; at Tiam1 PDZ L911M, 14 ± 0.3 µM; at Tiam1 PDZ K912E it was 58.6 ± 4.1 µM; on Tiam1 PDZ L911M/K912E [2] (fluorescence anisotropy, 25 °C), 28.9 ± 0.9 µM; at Tiam1 PDZ L915F it was 61 ± 4 µM; on Tiam1 PDZ L920V, 10.8 ± 0.6 µM. Also, the Kd on Tiam1 PDZ L915F/L920V [4] (fluorescence anisotropy, 25 °C) worked out at 76.5 ± 3.4 µM; in assay [6], 18.3 ± 0.3 µM. At Tiam2 PDZ domain (Tiam2 vs Tiam1 PDZ), the “fold lower Kd for Tiam2 PDZ than for Tiam1 PDZ” value is recorded as approximately 6 fold. The ΔΔGb is -0.18 ± 0.02 kcal/mol at Tiam1 PDZ L911M (ΔGb(mutant) − ΔGb(wild-type), L911M); 0.67 ± 0.04 kcal/mol at Tiam1 PDZ K912E (ΔGb(mutant) − ΔGb(wild-type), K912E); 0.24 ± 0.02 kcal/mol in the assay with Tiam1 PDZ L911M/K912E [3] (ΔGb(mutant) − ΔGb(wild-type), L911M/K912E); 0.69 ± 0.04 kcal/mol on Tiam1 PDZ L915F (ΔGb(mutant) − ΔGb(wild-type), L915F); -0.33 ± 0.04 kcal/mol at Tiam1 PDZ L920V (ΔGb(mutant) − ΔGb(wild-type), L920V); -0.02 ± 0.02 kcal/mol in assay [7] (ΔGb(mutant) − ΔGb(wild-type), QM). Besides, the “ΔΔΔGint (pair-wise coupling free energy)” value in the assay with Tiam1 PDZ L911M/K912E [3] (double-mutant cycle L911/K912 (S-2 pocket)) is -0.25 ± 0.04 kcal/mol; with Tiam1 PDZ L915F/L920V [5] (double-mutant cycle L915/L920 (S0 pocket)), 0.38 ± 0.10 kcal/mol. For the same molecule, the Σ singles in the assay on Tiam1 PDZ L911M/K912E [3] (sum of ΔΔGb of single mutants L911M and K912E) is reported as 0.49 ± 0.04 kcal/mol; with Tiam1 PDZ L915F/L920V [5] (sum of ΔΔGb of single mutants L915F and L920V), 0.36 ± 0.06 kcal/mol. Also, on Tiam1 PDZ L920V (L920V), the “fold decrease in Kd vs wild-type Tiam1 PDZ” value is listed as approximately 2 fold. For the same molecule, in assay [7] (QM vs Tiam2 PDZ), the “fold higher Kd than Tiam2 PDZ domain” value is given as 5 fold.

Tiam1 PDZ (from UniProt Q13009): the Kd is 2400 µM with Neurexin1 (Homo sapiens), 112 µM with Model peptide [8] and 26.9 µM with Syndecan1 (Homo sapiens).

B1: Tiam1 PDZ (protein)
chain: VTQSIHIEKSDTAADTYGFSLSSVEEDGIRRLYVNSVKETGLASKKGLKAGDEILEINNRAADALNSSML
Turning to B1, the Kd is 200 µM with Tiam1 peptide 3, 90.3 µM in the assay with Tiam1 peptide 2 and 19 µM with Caspr4.

B2: Tiam1 PDZ (protein)
chain: B1 chain with L70M
With B2, the Kd came out at 14 µM with Caspr4 and 34.7 µM in the assay with Syndecan1.

B3: Tiam2 PDZ (protein)
chain: NVYDVQLTKTGSVCDFGFAVTAQVDERQHLSRIFISDVLPDGLAYGEGLRKGNEIMTLNGEAVSDLDLKQMEALFSEKSVGLTLIARPPDTKA
With B3, the Kd amounted to 28.7 µM with Tiam2 peptide 3; 22.5 µM in the assay with Tiam1 peptide 1; 7.7 µM with Tiam1 peptide 3; 9.9 µM with Tiam2 peptide 2; 10.9 µM with Tiam1 peptide 2; 5 µM in the assay with Neurexin1. Further, the equilibrium dissociation constant (Kd) stood at 3.4 µM in the assay with Caspr4, 200 µM with Syndecan1 and 24.1 µM with Model peptide [9].

The record behind these values is publication PMC3059893 (Biochemistry, 2011).
